Assay results from PMC3776988 (British Journal of Cancer, 2013).
Starred links: 1 amine or outer side, 2 acyl side, 3 side chain; linkers in the order of their positions; H or OH if unused. Positions of bridges follow the written chain, without caps; N, C: chain ends. Non-standard residues stand in square brackets, D forms with d. Residues, ends and D or L forms follow the SMILES beside them. *: point of attachment. X1 = CC[C@H](C)[C@@H](N[*:1])[C@@H](O)CC(=O)O[C@H](C(=O)[C@H](C)C(=O)[*:2])C(C)C; NMeY = CN[C@@H](Cc1ccc(O)cc1)C(=O)O; dNMeL = CN[C@H](CC(C)C)C(=O)O; Pyruvoyl = CC(=O)C(=O)*

Tests used:
[1] = system: patients with metastatic/advanced melanoma; settings: cited from earlier work
[2] = system: patients; settings: plitidepsin 1-h weekly schedule; ref Izquierdo et al, 2008; cited from earlier work
[3] = system: patients with advanced malignant melanoma; assay: Phase II stage toxicity; assay type: in vivo, human; settings: single-agent plitidepsin 3.2 mg m^−2
In short: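 Previously untreated adults with advanced melanoma (ECOG PS ⩽2) were randomised without stratification to plitidepsin 3.2 mg m−2 as a 1-h i.v. infusion on days 1, 8 and 15 q4wk. Day-1 dosing could be delayed up to 2 weeks, and day-8/15 doses were skipped if retreatment criteria were unmet. Up to two dose reductions were allowed. Patients receiving ⩾1 infusion were evaluable; AEs were graded by NCI-CTCAE v.3.0.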

Structure (SMILES)	Responses to single-agent DTIC, % of patients ([1]; generally short lived, ref Falkson et al, 1998, Chapman et al, 1999, Chiarion Sileni et al, 2001, Avril et al, 2004, Bedikian et al, 2006, Schadendorf et al, 2006, Patel et al, 2011)	Response rates reported for single-agent DTIC ([1]; reported range)	Single-agent RD [2]	Febrile neutropenia [3]	Grade 3 ALT increases, % of patients [3]	Omissions because of treatment-related transaminase increases [3]	Patients who skipped at least one plitidepsin infusion [3]
CN(C)/N=N/c1[nH]cnc1C(N)=O [DTIC, Dacarbazine]	6–15%	5–15%	–	–	–	–	–
CC[C@H](C)[C@H]1NC(=O)[C@@H](NC(=O)[C@@H](CC(C)C)N(C)C(=O)[C@@H]2CCCN2C(=O)C(C)=O)[C@@H](C)OC(=O)[C@H](Cc2ccc(OC)cc2)N(C)C(=O)[C@@H]2CCCN2C(=O)[C@H](CC(C)C)NC(=O)[C@@H](C)C(=O)[C@H](C(C)C)OC(=O)C[C@@H]1O [Plitidepsin, plitidepsin] (Pyruvoyl-P[dNMeL]T[X1]LP[NMeY](Me); ester 3-C)	–	–	3.2 mg m^−2	no cases	10%	25%	47%
